Legend:
[1] = molecular target: T1, Monoacylglycerol lipase ABHD6 (Mus musculus, UniProt Q8R2Y0); assay: Inhibition of ABHD6 in mouse brain membrane; format: cell membranes
T1 sequence (Q8R2Y0 whole entry): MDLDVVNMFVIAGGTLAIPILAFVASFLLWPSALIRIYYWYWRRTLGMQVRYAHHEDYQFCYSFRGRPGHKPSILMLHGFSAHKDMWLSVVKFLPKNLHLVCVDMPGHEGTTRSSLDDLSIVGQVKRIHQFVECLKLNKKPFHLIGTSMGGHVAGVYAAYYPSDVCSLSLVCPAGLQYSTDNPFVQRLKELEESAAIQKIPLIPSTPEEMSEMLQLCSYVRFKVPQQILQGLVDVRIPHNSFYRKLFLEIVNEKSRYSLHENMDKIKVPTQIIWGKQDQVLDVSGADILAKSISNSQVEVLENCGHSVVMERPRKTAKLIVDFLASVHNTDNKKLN
In short: (§1)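 Mouse brain membrane fraction (Dounce homogenized in PBS pH 7.5, 1,400 × g debris spin, 64,000 × g 45 min pellet, resuspended) at 1 mg/ml in PBS. Inhibitor preincubated 30 min at 37°C, then FP-rhodamine 1 μM final for 30 min at 25°C. SDS-PAGE with in-gel fluorescence scanning. IC50 from fitted integrated band intensities, mean of at least triplicates.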

[2] = molecular target: T2, Patatin-like phospholipase domain-containing protein 6 (Mus musculus, UniProt Q3TRM4); assay: Inhibition of NTE in mouse brain membrane; format: cell membranes; in short: as §1
T2 sequence (Q3TRM4 whole entry): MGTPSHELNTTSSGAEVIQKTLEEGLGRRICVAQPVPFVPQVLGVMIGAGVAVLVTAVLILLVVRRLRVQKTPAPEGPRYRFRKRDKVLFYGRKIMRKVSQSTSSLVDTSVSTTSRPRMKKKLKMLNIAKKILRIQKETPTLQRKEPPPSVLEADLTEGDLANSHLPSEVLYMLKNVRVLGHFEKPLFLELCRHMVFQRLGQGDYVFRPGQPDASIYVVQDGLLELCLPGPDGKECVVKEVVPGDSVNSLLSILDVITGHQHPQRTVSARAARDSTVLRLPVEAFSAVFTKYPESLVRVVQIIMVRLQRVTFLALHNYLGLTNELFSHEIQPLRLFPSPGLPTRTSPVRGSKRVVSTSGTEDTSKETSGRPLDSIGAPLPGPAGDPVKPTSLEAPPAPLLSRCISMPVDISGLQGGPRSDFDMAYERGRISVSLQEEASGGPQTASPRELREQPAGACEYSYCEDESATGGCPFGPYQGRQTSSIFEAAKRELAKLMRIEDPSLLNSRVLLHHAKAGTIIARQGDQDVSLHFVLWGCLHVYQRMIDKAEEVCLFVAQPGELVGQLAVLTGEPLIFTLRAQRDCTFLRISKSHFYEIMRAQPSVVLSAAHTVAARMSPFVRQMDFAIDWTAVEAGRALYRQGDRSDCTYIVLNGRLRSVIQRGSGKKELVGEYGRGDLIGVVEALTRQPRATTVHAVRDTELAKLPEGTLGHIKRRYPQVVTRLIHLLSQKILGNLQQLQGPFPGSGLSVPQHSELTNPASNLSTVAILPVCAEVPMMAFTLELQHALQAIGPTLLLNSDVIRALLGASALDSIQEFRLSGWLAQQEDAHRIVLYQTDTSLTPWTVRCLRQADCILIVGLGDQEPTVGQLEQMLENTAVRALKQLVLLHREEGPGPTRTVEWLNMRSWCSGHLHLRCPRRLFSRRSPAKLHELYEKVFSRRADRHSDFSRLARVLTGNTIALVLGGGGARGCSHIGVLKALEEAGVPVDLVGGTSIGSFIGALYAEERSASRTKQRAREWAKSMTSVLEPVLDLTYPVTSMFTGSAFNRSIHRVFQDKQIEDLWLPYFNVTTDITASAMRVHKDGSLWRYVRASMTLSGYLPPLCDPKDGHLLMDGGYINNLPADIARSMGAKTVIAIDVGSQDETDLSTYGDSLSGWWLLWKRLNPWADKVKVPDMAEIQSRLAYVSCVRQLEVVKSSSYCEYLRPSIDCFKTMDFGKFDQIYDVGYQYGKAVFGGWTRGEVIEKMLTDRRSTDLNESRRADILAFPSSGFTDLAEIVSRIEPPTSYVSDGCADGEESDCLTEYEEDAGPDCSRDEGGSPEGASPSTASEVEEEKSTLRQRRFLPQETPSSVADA

Monoglyceride lipase = molecular target: T3, Monoglyceride lipase (Mus musculus, UniProt O35678); assay: Inhibition of MAGL in mouse brain membrane; format: cell membranes; in short: as §1
T3 sequence (O35678 whole entry): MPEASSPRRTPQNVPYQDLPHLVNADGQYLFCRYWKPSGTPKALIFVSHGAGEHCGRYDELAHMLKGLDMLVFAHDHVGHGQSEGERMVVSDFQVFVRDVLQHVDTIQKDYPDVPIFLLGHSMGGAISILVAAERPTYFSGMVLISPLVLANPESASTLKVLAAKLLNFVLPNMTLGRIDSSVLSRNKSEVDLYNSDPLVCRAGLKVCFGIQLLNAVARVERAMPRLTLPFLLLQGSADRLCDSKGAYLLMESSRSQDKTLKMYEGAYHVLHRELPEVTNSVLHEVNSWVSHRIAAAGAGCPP

[3] = molecular target: T4, Fatty-acid amide hydrolase 1 (Mus musculus, UniProt O08914); assay: Inhibition of FAAH in mouse brain membrane; format: cell membranes; in short: as §1
T4 sequence (O08914 whole entry): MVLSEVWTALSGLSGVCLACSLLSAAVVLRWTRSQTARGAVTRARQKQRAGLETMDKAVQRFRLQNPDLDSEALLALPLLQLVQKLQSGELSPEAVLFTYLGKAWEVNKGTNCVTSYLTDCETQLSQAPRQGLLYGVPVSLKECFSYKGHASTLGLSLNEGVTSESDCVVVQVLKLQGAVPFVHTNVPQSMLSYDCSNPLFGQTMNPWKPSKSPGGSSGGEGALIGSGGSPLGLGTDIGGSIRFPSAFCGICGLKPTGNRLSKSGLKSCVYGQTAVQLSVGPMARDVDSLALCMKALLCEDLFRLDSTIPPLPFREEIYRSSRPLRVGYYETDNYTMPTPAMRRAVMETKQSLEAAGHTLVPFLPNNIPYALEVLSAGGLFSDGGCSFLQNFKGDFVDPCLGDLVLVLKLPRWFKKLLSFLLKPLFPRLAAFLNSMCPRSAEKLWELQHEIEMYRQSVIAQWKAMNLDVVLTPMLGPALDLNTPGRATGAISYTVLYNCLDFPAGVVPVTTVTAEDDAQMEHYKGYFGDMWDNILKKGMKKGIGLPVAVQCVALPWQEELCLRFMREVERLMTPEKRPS

Mus musculus = species on record: Mus musculus; assay: Selectivity ratio of IC50 for mouse FAAH to IC50 for mouse MAGL
In short: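 Competitive ABPP on mouse brain membrane proteome (Dounce-homogenized in PBS pH 7.5, 64,000 × g pellet, resuspended), diluted to 1 mg/ml in PBS. Inhibitor preincubated 30 min at 37°C, then FP-rhodamine 1 μM final for 30 min at 25°C. SDS-PAGE and in-gel fluorescence scanning. IC50s for FAAH and MAGL come from integrated band intensities, means of ≥3 runs; the ratio is taken from these.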

O=C(Oc1ccc([N+](=O)[O-])cc1)N1CCN(Cc2ccccc2)CC1
IC50 [1]: 740 nM | IC50 [2]: 610 nM | IC50 (Monoglyceride lipase): 900 nM | IC50 [3]: 930 nM

O=C(Oc1ccc([N+](=O)[O-])cc1)N1CCC(C(O)(c2ccc3c(c2)OCO3)c2ccc3c(c2)OCO3)CC1
IC50 [1]: 3270 nM

COc1ccc(C(O)(c2ccc(OC)cc2)C2CCN(C(=O)Oc3ccc([N+](=O)[O-])cc3)CC2)cc1
IC50 [1]: 2110 nM | IC50 (Monoglyceride lipase): 40 nM | Ratio IC50 (Mus musculus): 68 | IC50 [3]: 2660 nM

O=C(Oc1ccc([N+](=O)[O-])cc1)N1CCN(Cc2ccccc2-c2ccccc2)CC1
IC50 [1]: 2860 nM | IC50 [2]: 330 nM | IC50 (Monoglyceride lipase): 670 nM | IC50 [3]: 3570 nM

CN(C)c1ccc(C(O)(c2ccc(N(C)C)cc2)C2CCN(C(=O)Oc3ccc([N+](=O)[O-])cc3)CC2)cc1
IC50 [1]: 1020 nM | IC50 (Monoglyceride lipase): 2120 nM | Ratio IC50 (Mus musculus): 5 | IC50 [3]: 10500 nM

O=C(Oc1ccc([N+](=O)[O-])cc1)N1CCC(C(O)(c2ccc3ccccc3c2)c2ccc3ccccc3c2)CC1
IC50 [1]: 3430 nM | IC50 (Monoglyceride lipase): 810 nM | Ratio IC50 (Mus musculus): 6 | IC50 [3]: 4690 nM

COc1ccccc1C(O)(c1ccccc1OC)C1CCN(C(=O)Oc2ccc([N+](=O)[O-])cc2)CC1
IC50 [1]: 1100 nM | IC50 (Monoglyceride lipase): 510 nM | IC50 [3]: 15100 nM

COc1cc(OCc2ccccc2)ccc1CN1CCN(C(=O)Oc2ccc([N+](=O)[O-])cc2)CC1
IC50 [1]: 310 nM | IC50 [2]: 420 nM | IC50 (Monoglyceride lipase): 90 nM | IC50 [3]: 930 nM

COc1ccc(CN2CCN(C(=O)Oc3ccc([N+](=O)[O-])cc3)CC2)cc1
IC50 [1]: 1270 nM | IC50 [2]: 480 nM | IC50 (Monoglyceride lipase): 1530 nM | IC50 [3]: 1050 nM

O=C(Oc1ccc([N+](=O)[O-])cc1)N1CCN(Cc2ccc(-c3ccccc3)o2)CC1
IC50 [1]: 220 nM | IC50 [2]: 250 nM | IC50 (Monoglyceride lipase): 90 nM | IC50 [3]: 20 nM

O=C(Oc1ccc([N+](=O)[O-])cc1)N1CCC(C(O)(c2ccc(Cl)cc2)c2ccc(Cl)cc2)CC1
IC50 [1]: 180 nM | IC50 (Monoglyceride lipase): 1100 nM | Ratio IC50 (Mus musculus): 3 | IC50 [3]: 3360 nM

O=C(Oc1ccc([N+](=O)[O-])cc1)N1CCC2(CC1)OC2(c1ccccc1)c1ccccc1
IC50 [1]: 380 nM | IC50 (Monoglyceride lipase): 200 nM | Ratio IC50 (Mus musculus): 29 | IC50 [3]: 5850 nM

O=C(Oc1ccc([N+](=O)[O-])cc1)N1CCN(Cc2ccc(-c3ccccc3)cc2)CC1
IC50 [1]: 1650 nM | IC50 [2]: 4270 nM | IC50 (Monoglyceride lipase): 15 nM | IC50 [3]: 4600 nM

O=C(Oc1ccc([N+](=O)[O-])cc1)N1CCN(Cc2ccc3ccccc3c2)CC1
IC50 [1]: 150 nM | IC50 [2]: 1100 nM | IC50 (Monoglyceride lipase): 70 nM | IC50 [3]: 380 nM

O=C(Oc1ccc([N+](=O)[O-])cc1)N1CCC(=C(c2ccccc2)c2ccccc2)CC1
IC50 [1]: 1300 nM | IC50 (Monoglyceride lipase): 1390 nM | Ratio IC50 (Mus musculus): 3 | IC50 [3]: 3500 nM

O=C(Oc1ccc([N+](=O)[O-])cc1)N1CCN(Cc2cc(-c3ccccc3)cs2)CC1
IC50 [1]: 1000 nM | IC50 [2]: 890 nM | IC50 (Monoglyceride lipase): 10 nM | IC50 [3]: 280 nM

O=C(Oc1ccc([N+](=O)[O-])cc1)N1CCN(Cc2ccc3ccccc3n2)CC1
IC50 [1]: 490 nM | IC50 [2]: 910 nM | IC50 (Monoglyceride lipase): 80 nM | IC50 [3]: 1040 nM

COc1ccc(C(O)(c2ccc(OC)cc2)C2CCN(C(=O)Oc3ccc([N+](=O)[O-])cc3)C2)cc1 (stereo not given)
IC50 [1]: > 50000 nM | IC50 (Monoglyceride lipase): > 50000 nM | IC50 [3]: > 50000 nM

COc1ccc(C(O)(c2ccc(OC)c(OC)c2)C2CCN(C(=O)Oc3ccc([N+](=O)[O-])cc3)CC2)cc1OC
IC50 [1]: 6960 nM | IC50 (Monoglyceride lipase): 1300 nM | IC50 [3]: > 50000 nM

CN(CCC(c1ccccc1)c1ccccc1)C(=O)Oc1ccc([N+](=O)[O-])cc1
IC50 [1]: > 50000 nM | IC50 (Monoglyceride lipase): > 50000 nM | IC50 [3]: > 50000 nM

CN(C(=O)Oc1ccc([N+](=O)[O-])cc1)C(c1ccccc1)c1ccccc1
IC50 [1]: > 50000 nM | IC50 (Monoglyceride lipase): > 50000 nM | IC50 [3]: > 50000 nM

O=C(Oc1ccc([N+](=O)[O-])cc1)N1CCN(Cc2ccc(-c3ccccc3)s2)CC1
IC50 [1]: 220 nM | IC50 [2]: 80 nM | IC50 (Monoglyceride lipase): 50 nM | IC50 [3]: 40 nM
